This note sets out measurements from ChEMBL document CHEMBL4680373, “Evaluation of 5-(Trifluoromethyl)-1,2,4-oxadiazole-Based Class IIa HDAC Inhibitors for Huntington's Disease” (ACS Med Chem Lett, 2021).

As a reminder, the IC50 is the concentration that gives 50% inhibition. The low end stands for greater potency in that assay, the high end for weaker potency in that assay.

Data set [1] can be described thus: Toxicity in CBAxC57BL/6J mouse assessed as effect on shallow respiration at 10 to 100 mg/kg, po bid for 14.5 days. Format: organism-based. The following applies: in vivo, 348 h, dose 10-100 mg/kg, time 14.5 day. Put shortly:
(§1)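 R6/2 HD mice and wild-type littermates, male and female, were dosed orally b.i.d. at 10, 30 or 100 mg/kg or with vehicle for 14.5 days. Vehicle was 10% (w/v) hydroxypropyl-β-cyclodextrin in 50 mM citrate buffer. Body weight, body temperature, passive observations and active manipulation scores were recorded. Blood and brain were collected 2 h after the final dose.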

The target in data set [2] is Cytochrome P450 3A4 (Homo sapiens, UniProt P08684). Put plainly: Inhibition of CYP3A4 in human liver microsomes using testosterone as substrate incubated for 30 mins by LC-MS/MS analysis. In kind it is ADME. In general terms: Liver microsomes are vesicles of endoplasmic reticulum, rich in cytochrome P450 enzymes.
Sequence of Cytochrome P450 3A4 (P08684 whole entry): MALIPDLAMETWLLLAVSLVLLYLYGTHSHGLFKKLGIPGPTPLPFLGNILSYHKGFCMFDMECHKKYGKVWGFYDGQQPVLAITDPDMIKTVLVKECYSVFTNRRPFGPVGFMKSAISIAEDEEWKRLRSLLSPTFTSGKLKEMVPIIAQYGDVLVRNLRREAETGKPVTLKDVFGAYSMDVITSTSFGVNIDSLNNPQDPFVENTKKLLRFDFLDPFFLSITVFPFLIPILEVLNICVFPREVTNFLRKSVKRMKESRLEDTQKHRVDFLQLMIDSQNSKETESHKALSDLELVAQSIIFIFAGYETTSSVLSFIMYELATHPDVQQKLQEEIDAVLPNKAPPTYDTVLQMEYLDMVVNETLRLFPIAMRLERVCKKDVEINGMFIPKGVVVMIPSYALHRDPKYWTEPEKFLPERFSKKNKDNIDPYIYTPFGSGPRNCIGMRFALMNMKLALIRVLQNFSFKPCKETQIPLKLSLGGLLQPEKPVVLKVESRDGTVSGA
The target of data set [3] is Histone deacetylase 9 (Homo sapiens, UniProt Q9UKV0). Put plainly: Inhibition of HDAC9 (unknown origin) using Boc Lys(TFA) as substrate by fluorogenic assay. In short, it runs like this:
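Biochemical HDAC isoform assay with the artificial fluorogenic substrate Boc-Lys-(TFA)-AMC, which is specific to class IIa enzymes and HDAC8. IC50 taken as the geometric mean of three experiments.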

In data set [4] the target is Histone deacetylase 1 (Homo sapiens, UniProt Q13547). Put plainly: Inhibition of HDAC1 (unknown origin) using Ac-Arg-Gly-Lys(Ac) as substrate by fluorogenic assay.
Sequence of Histone deacetylase 1 (Q13547 whole entry): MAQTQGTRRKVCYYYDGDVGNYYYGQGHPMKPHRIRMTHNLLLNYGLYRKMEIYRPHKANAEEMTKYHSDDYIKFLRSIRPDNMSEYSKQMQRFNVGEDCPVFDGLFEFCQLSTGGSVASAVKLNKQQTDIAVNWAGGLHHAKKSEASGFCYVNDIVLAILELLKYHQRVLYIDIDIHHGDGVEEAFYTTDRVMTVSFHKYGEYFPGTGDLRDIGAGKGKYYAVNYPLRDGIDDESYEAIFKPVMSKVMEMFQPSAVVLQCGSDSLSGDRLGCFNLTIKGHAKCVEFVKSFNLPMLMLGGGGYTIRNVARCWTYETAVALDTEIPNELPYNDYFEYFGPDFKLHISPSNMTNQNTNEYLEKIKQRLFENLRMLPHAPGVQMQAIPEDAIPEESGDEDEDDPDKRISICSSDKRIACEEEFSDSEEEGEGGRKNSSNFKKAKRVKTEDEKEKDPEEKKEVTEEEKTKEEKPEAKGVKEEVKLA
Data set [5] can be described thus: Time during which drug concentration exceeds the IC50 for inhibition of human Class 2A HDAC in C57BL/6J mouse brain at 10 mg/kg, po administered via gavage by LC-MS/MS analysis. In kind it is organism-based. Particulars: in vivo. In short, it runs like this:
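Single oral gavage doses of 10, 30 or 100 mg/kg were given to C57/BL6 mice. Brain and blood were sampled from 0.25 to 12 h and compound measured by LC-MS/MS. The time that total brain exposure stayed above the class IIa cellular IC50 was then estimated.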

Data set [6] is described as follows: Toxicity in CBAxC57BL/6J mouse assessed as effect on seizure by tail at 10 to 100 mg/kg, po bid for 14.5 days. In kind it is organism-based. The following applies: in vivo, 348 h, dose 10-100 mg/kg, time 14.5 day. In short, it runs like this: as §1
Data set [7] in a line: Toxicity in CBAxC57BL/6J mouse assessed as effect on tail tremor at 10 to 100 mg/kg, po bid for 14.5 days. Format: organism-based. Particulars: in vivo, 348 h, dose 10-100 mg/kg, time 14.5 day. Put shortly: as §1
The nature of data set [8]: Stability of the compound in 10% (w/v) hydroxypropyl-beta-cyclodextrin in 50 mM citrate buffer at pH 5 measured over 30 days. The following applies: pH 5, 720 h, time 30 day. Format: physicochemical.

Sequence of Histone deacetylase 9 (Q9UKV0 whole entry, canonical isoform): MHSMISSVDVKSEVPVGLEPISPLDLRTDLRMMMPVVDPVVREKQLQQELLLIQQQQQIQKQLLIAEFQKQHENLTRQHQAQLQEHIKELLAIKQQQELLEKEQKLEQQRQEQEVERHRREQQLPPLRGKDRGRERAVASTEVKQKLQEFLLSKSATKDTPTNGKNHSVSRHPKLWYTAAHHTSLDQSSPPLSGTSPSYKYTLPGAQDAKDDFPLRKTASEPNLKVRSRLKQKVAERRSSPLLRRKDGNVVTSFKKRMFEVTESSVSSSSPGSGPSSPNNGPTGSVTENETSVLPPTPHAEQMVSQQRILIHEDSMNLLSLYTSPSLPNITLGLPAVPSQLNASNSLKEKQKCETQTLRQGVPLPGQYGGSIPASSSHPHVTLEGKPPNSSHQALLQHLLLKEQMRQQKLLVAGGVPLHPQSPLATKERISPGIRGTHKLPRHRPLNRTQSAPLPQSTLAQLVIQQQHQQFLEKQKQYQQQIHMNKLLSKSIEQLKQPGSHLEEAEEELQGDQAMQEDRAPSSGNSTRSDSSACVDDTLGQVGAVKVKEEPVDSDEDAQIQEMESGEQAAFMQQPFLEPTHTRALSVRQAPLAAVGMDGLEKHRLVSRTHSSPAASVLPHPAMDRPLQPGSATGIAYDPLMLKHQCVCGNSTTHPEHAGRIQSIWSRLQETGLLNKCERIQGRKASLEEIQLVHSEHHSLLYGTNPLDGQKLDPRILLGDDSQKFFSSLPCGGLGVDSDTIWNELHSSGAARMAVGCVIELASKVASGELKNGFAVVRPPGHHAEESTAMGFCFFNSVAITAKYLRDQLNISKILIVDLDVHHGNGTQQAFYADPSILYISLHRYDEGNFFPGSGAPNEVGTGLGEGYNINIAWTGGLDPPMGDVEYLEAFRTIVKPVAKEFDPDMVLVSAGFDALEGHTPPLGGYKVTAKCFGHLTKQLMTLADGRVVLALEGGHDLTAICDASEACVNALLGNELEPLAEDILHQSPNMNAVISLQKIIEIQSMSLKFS

For `C[C@H](CN1CCC[C@@H]1C)NC(=O)c1ccc(-c2noc(C(F)(F)F)n2)cc1`, the Activity result in data set [1], in data set [6] and in data set [7] was “Non-Toxic” throughout. The IC50 was over 50 µM in data set [2], 0.03 µM in data set [3] and 17 µM in data set [4]. The “T>IC50” value in data set [5] worked out at 4 h. Besides, the Stabilty entry in data set [8] was “Stable”.
